In ChEMBL document CHEMBL2021776, “Highly potent and selective fluorescent antagonists of the human adenosine A₃ receptor based on the 1,2,4-triazolo[4,3-a]quinoxalin-1-one scaffold” (J Med Chem, 2012):
Calls of active or inactive are those of the source. No cut-off for these calls is given here.

Assays:
Adenosine receptor A3 = molecular target: T1, Adenosine receptor A3 (Homo sapiens, UniProt P0DMS8); test: Antagonist activity at human adenosine A3 receptor expressed in forskolin-stimulated CHO cells assessed as inhibition of NECA-induced CRE-SPAP gene transcription by measuring intracellular cAMP level after 5 hrs; assay type: functional, cell-based
T1 sequence (P0DMS8 whole entry): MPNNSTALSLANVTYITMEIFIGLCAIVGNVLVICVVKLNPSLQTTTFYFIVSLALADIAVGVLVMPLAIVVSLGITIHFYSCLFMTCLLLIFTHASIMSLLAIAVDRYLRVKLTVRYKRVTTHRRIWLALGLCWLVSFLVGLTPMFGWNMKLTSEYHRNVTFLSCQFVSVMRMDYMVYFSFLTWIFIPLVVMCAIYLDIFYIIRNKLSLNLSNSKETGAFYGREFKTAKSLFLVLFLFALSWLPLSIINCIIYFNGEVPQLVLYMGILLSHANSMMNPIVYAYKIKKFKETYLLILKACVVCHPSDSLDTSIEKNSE
Method in brief: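 Clonal CHO cells co-expressing CRE-SPAP reporter and human A3 receptor, serum-starved 18 h. Three antagonist concentrations for 30 min at 37 °C, then NECA curves for 30 min, then 1 μM forskolin for 5 h. After 1 h in fresh medium and 65 °C heat step, SPAP activity read as 4-nitrophenyl phosphate hydrolysis (405 nm). Curves globally fitted to an interaction model.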

Adenosine receptor A2b = molecular target: T2, Adenosine receptor A2b (Homo sapiens, UniProt P29275); test: Antagonist activity at adenosine A2B receptor in HEK293 cells expressing glosensor cAMP biosensor assessed as inhibition of NECA-induced increase of intracellular cAMP level after 5 hrs; assay type: functional, cell-based
T2 sequence (P29275 whole entry): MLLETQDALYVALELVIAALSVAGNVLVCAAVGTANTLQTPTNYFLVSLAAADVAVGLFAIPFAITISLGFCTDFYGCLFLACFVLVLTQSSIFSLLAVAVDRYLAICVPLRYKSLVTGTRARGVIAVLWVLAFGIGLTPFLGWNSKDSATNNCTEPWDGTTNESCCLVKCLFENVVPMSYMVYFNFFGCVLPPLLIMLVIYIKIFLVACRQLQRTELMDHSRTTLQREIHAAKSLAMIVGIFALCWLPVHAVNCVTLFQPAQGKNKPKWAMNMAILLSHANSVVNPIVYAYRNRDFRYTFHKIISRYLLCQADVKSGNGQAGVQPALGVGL
Method in brief: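 HEK293 cells stably expressing Glosensor cAMP biosensor, with endogenous human A2B receptor. Cells equilibrated 2 h at 37 °C in HBSS with 3% v/v Glosensor reagent. Antagonist added at 1.5 h, NECA at 2 h. Luminescence read every 2 min for 60 min; maximal read used. pKD estimated from rightward shift of NECA curve by 1 μM antagonist via dose ratio.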

[1] = molecular target: T3, Adenosine receptor A1 (Homo sapiens) (UniProt P30542); test: Binding affinity to human full length human adenosine A1 receptor expressed in CHO cells at 25 nM after 10 mins by confocal microscopic analysis; assay type: cell-based
T3 sequence (whole entry): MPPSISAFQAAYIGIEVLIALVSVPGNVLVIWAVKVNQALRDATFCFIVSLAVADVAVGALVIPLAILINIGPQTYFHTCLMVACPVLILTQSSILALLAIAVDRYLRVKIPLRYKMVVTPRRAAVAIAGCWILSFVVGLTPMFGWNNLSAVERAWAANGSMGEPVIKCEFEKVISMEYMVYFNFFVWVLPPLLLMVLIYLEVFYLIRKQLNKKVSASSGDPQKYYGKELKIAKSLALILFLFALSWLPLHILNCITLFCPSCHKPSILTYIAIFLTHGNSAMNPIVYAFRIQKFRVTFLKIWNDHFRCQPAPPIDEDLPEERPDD
Method in brief: (§1)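 Live CHO cells stably expressing human A1 receptor were washed in HBS. They were preincubated 30 min at 37 °C with or without 100 nM DPCPX, then exposed to fluorescent ligand (25 nM, or up to 100 nM) for 10 min. Single equatorial confocal images were taken using identical laser power, gain and offset.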

Homo sapiens = organism: Homo sapiens; test: Selectivity ratio of human A1 receptor to human A3 receptor
[2] = molecular target: T4, Adenosine receptor A3 (Homo sapiens) (UniProt P0DMS8); test: Binding affinity to human adenosine A3 receptor expressed in CHO cells assessed as intracellular fluorescence level after 10 mins by confocal microscopic analysis; assay type: cell-based
T4 sequence (whole entry): T1 sequence (P0DMS8 whole entry)
Method in brief: (§2)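 Live CHO cells stably expressing human A3 receptor were washed in HBS. They were preincubated 30 min at 37 °C with or without 100 nM MRS1220, then exposed to 25 nM fluorescent ligand for 10 min. Single equatorial confocal images were taken in the continued presence of ligand, using identical laser and detector settings. Images are representative of 3−5 experiments.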

[3] = molecular target: T4, Adenosine receptor A3 (Homo sapiens); test: Binding affinity to human adenosine A3 receptor expressed in CHO cells assessed as intracellular fluorescence level after 10 mins by confocal microscopic analysis in presence of MRS1220 treated 30 mins before compound challenge; assay type: cell-based; method in brief: as §2
[4] = molecular target: T3, Adenosine receptor A1 (Homo sapiens); test: Binding affinity to human full length human adenosine A1 receptor expressed in CHO cells after 10 mins by confocal microscopic analysis in presence of DPCPX treated 30 mins before compound challenge; assay type: cell-based; method in brief: as §1
Adenosine receptor A1 = molecular target: T5, Adenosine receptor A1 (Homo sapiens, UniProt P30542); test: Antagonist activity at human adenosine A1 receptor expressed in CHO cells assessed as inhibition of NECA-induced increase of intracellular calcium level after 5 hrs
T5 sequence (P30542 whole entry): T3 sequence (whole entry)

[5] = molecular target: T3, Adenosine receptor A1 (Homo sapiens); test: Binding affinity to human full length human adenosine A1 receptor expressed in CHO cells up to 100 nM after 10 mins by confocal microscopic analysis; assay type: cell-based; method in brief: as §1

CCN1/C(=C/C=C/C=C/C2=[N+](CCCCCC(=O)NCCOCCOCCNC(=O)CCC(=O)Nc3nc4ccccc4n4c(=O)n(-c5ccc(OC)cc5)nc34)c3cc(S(=O)(=O)[O-])ccc3C2(C)C)C(C)(C)c2cc(S(=O)(=O)O)ccc21 gave a Kd (Adenosine receptor A3) of 148 nM.

Work on COc1ccc(-n2nc3c(NC(=O)c4ccc(N)cc4)nc4ccccc4n3c2=O)cc1 yielded a Kd (Adenosine receptor A3) of 38 nM.

COc1ccc(-n2nc3c(NC(=O)CCC(=O)NCCOCCOCCNC(=O)CCOCCOCCOCCOCCOCCOCCOCCOCCOCCOCCOCCOCCNC(=O)c4ccc(-c5c6ccc(=[N+](C)C)cc-6oc6cc(N(C)C)ccc56)c(C(=O)[O-])c4)nc4ccccc4n3c2=O)cc1 showed a Kd (Adenosine receptor A3) of 5.62 nM.

COc1ccc(-n2nc3c(NC(=O)CCC(=O)NCCCCCCCCNC(=O)CCCCCNC(=O)COc4ccc(/C=C/C5=[N+]6C(=Cc7ccc(-c8cccs8)n7[B-]6(F)F)C=C5)cc4)nc4ccccc4n3c2=O)cc1 gave a Kd (Adenosine receptor A3) of 16.6 nM.

Molecule COc1ccc(-n2nc3c(NC(=O)CN)nc4ccccc4n3c2=O)cc1 has a Kd (Adenosine receptor A3) of 1.45 nM.

Work on COc1ccc(-n2nc3c(NC(=O)CCC(=O)NCCCCCCCCN)nc4ccccc4n3c2=O)cc1 yielded a Kd (Adenosine receptor A3) of 0.331 nM.

In the case of COc1ccc(-n2nc3c(NC(=O)CCC(=O)NCCOCCOCCNC(=O)CCCCCNC(=O)COc4ccc(C5=[N+]6C(=Cc7ccc(-c8cccs8)n7[B-]6(F)F)C=C5)cc4)nc4ccccc4n3c2=O)cc1, the Kd (Adenosine receptor A3) is reported as 3.39 nM, the Kd (Adenosine receptor A2b) is reported as less than 1000 nM and the Activity [1] is reported as “Active”. For the same molecule, the Selectivity ratio (Homo sapiens) was 50, the Activity [2] was “Active” and the Activity [3] was “Active”. The Activity [4] was “inactive” and the Kd (Adenosine receptor A1) was 166 nM.

With COc1ccc(-n2nc3c(NC(=O)CCC(=O)NCCOCCOCCNC(=O)CCCCCNC(=O)COc4ccc(/C=C/C5=[N+]6C(=Cc7ccc(-c8cccs8)n7[B-]6(F)F)C=C5)cc4)nc4ccccc4n3c2=O)cc1 the Kd (Adenosine receptor A3) was 0.437 nM, the Kd (Adenosine receptor A2b) was less than 1000 nM and the Activity [5] was “inactive”. The Selectivity ratio (Homo sapiens) was 650, the Activity [2] was “Active” and the Activity [3] was “inactive”. The Kd (Adenosine receptor A1) was 275 nM.

COc1ccc(-n2nc3c(NC(=O)CCC(=O)NCCOCCOCCN)nc4ccccc4n3c2=O)cc1 was tested, and the Kd (Adenosine receptor A3) was 20.9 nM.
